Assay results as given in ChEMBL document CHEMBL1649368, “Novel isatinyl thiosemicarbazones derivatives as potential molecule to combat HIV-TB co-infection” (Eur J Med Chem, 2011).
Values after ≈ are worked out from the molar mass of the structure shown.

Legend:
[1] = test system: Human immunodeficiency virus 1; experiment: Antiviral activity against HIV1 3B infected in human MT4 cells assessed as protection against virus-induced cytopathogenicity after 5 days by microtiter plate analysis; assay type: functional, organism-based; conditions: Human immunodeficiency virus 1, 3B, MT4, 120 h
In short: (§1)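 MT-4 cells were grown in RPMI-1640 DM with 10% heat-inactivated calf serum and gentamicin. HIV-1 IIIB (100 CCID50) or mock infection was run in parallel with compounds in triplicate, at 37 °C and 5% CO2 for 5 days. Viability was read by MTT spectrophotometry. EC50 was the 50% reduction in virus cytopathic effect; CC50 was the 50% loss of mock-infected cell viability.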

[2] = Cytotoxicity against human MT4 cells after 5 days by spectrophotometry; assay type: cell-based; in short: as §1
[3] = test system: Mycobacterium tuberculosis; experiment: Antimycobacterial activity against Mycobacterium tuberculosis H37Ra by agar dilution method; assay type: functional
In short: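 Log-phase MTB was tested by agar dilution on Middlebrook 7H11 with OADC, following NCCLS guidance. MIC was the lowest concentration giving complete growth inhibition, determined in triplicate.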

Row | Structure (SMILES) | EC50 [1] [µM] | CC50 at 120 h [2] [µM] | MIC [3] [µM]
1 | CCn1cc(C(=O)O)c(=O)c2cc(F)c(N3CCN(CN4C(=O)/C(=N\NC(=S)NOC)c5cc(C)ccc54)CC3)cc21 | 11.4 | 238 | 1.31 (≈ 0.78 µg/mL)
2 | CONC(=S)N/N=C1\C(=O)N(CN2CCN(c3ccccc3)CC2)c2ccc(F)cc21 | 18.1 | 227 | 7.07 (≈ 3.13 µg/mL)
3 | O=C1/C(=N\NC(=S)NO)c2cc(Cl)ccc2N1CN1CCN(c2ccccc2)CC1 | 28.3 | 273 | 28.1 (≈ 12.5 µg/mL)
4 | CCN(CC)CN1C(=O)/C(=N\NC(=S)NO)c2cc(Cl)ccc21 | 121 | 562 | 70.3 (≈ 25 µg/mL)
5 | CONC(=S)N/N=C1\C(=O)N(CN2CCN(c3c(F)cc4c(=O)c(C(=O)O)cn(C5CC5)c4c3OC)CC2C)c2ccc(Cl)cc21 (stereo unspecified) | 7.14 | 164 | 0.3 (≈ 0.202 µg/mL)
6 | CCN(CC)CN1C(=O)/C(=N\NC(=S)NOC)c2cc(Cl)ccc21 | 58.4 | 454 | 16.9 (≈ 6.25 µg/mL)
7 | CCn1cc(C(=O)O)c(=O)c2cc(F)c(N3CCN(CN4C(=O)/C(=N\NC(=S)NOC)c5cc(C)ccc54)C(C)C3)c(F)c21 (stereo unspecified) | 5.74 | 156 | 1.24 (≈ 0.778 µg/mL)
8 | CONC(=S)N/N=C1\C(=O)N(CN2CCN(c3c(F)cc4c(=O)c(C(=O)O)cn(C5CC5)c4c3OC)CC2C)c2ccc(F)cc21 (stereo unspecified) | 1.88 | 171 | 0.15 (≈ 0.0984 µg/mL)
9 | CCn1cc(C(=O)O)c(=O)c2cc(F)c(N3CCN(CN4C(=O)/C(=N\NC(=S)NOC)c5cc(F)ccc54)C(C)C3)c(F)c21 (stereo unspecified) | 4.43 | 178 | 0.63 (≈ 0.398 µg/mL)
10 | CONC(=S)N/N=C1\C(=O)N(CN2CCN(c3ccccc3)CC2)c2ccc(C)cc21 | 17.3 | 276 | 12.4 (≈ 5.42 µg/mL)
11 | CCn1cc(C(=O)O)c(=O)c2cc(F)c(N3CCN(CN4C(=O)/C(=N\NC(=S)NO)c5cc(Cl)ccc54)CC3)cc21 | 27.2 | 186 | 1.3 (≈ 0.783 µg/mL)
12 | COc1ccc(N2CCN(CN3C(=O)/C(=N\NC(=S)NO)c4cc(Cl)ccc43)CC2)cc1 | 21.3 | 279 | 13.2 (≈ 6.25 µg/mL)
13 | CCN(CC)CN1C(=O)/C(=N\NC(=S)NOC)c2cc(F)ccc21 | 29.7 | 490 | 4.41 (≈ 1.56 µg/mL)
14 | O=C1/C(=N\NC(=S)NO)c2cc(F)ccc2N1CN1CCN(c2ccccc2)CC1 | 19.6 | 251 | 7.3 (≈ 3.13 µg/mL)
15 | CONC(=S)N/N=C1\C(=O)N(CN2CCN(c3ccccc3)CC2)c2ccc(Cl)cc21 | 17.7 | 267 | 13.6 (≈ 6.25 µg/mL)
16 | CONC(=S)N/N=C1\C(=O)N(CN2CCOCC2)c2ccc(C)cc21 | 45.1 | 365 | 4.29 (≈ 1.56 µg/mL)
17 | CONC(=S)N/N=C1\C(=O)N(CN(C)C)c2ccc(F)cc21 | 37.8 | 560 | 9.62 (≈ 3.13 µg/mL)
18 | CONC(=S)N/N=C1\C(=O)N(CN(C)C)c2ccc(Cl)cc21 | 57.9 | 552 | 18.3 (≈ 6.25 µg/mL)
19 | Cc1ccc2c(c1)/C(=N/NC(=S)NO)C(=O)N2CN1CCOCC1 | 93.6 | 572 | 8.96 (≈ 3.13 µg/mL)
20 | CCN(CC)CN1C(=O)/C(=N\NC(=S)NO)c2cc(C)ccc21 | 57.6 | 534 | 11.8 (≈ 3.97 µg/mL)
21 | CONC(=S)N/N=C1\C(=O)N(CN2CCN(c3cc4c(cc3F)c(=O)c(C(=O)O)cn4C3CC3)CC2)c2ccc(F)cc21 | 11.4 | 255 | 0.31 (≈ 0.19 µg/mL)
22 | CONC(=S)N/N=C1\C(=O)N(CN2CCN(c3ccc(OC)cc3)CC2)c2ccc(F)cc21 | 12.7 | 276 | 6.14 (≈ 2.9 µg/mL)

Row | Structure (SMILES) | EC50 [1] [µM] | CC50 at 120 h [2] [µM] | MIC [3] [µM]
23 | O=C1/C(=N\NC(=S)NO)c2cc(Cl)ccc2N1CN1CCOCC1 | 35.1 | 348 | 6.11 (≈ 2.26 µg/mL)
24 | COc1c(N2CCN(CN3C(=O)/C(=N\NC(=S)NO)c4cc(Cl)ccc43)C(C)C2)c(F)cc2c(=O)c(C(=O)O)cn(C3CC3)c12 (stereo unspecified) | 15.3 | 234 | 1.19 (≈ 0.783 µg/mL)
25 | COc1c(N2CCN(CN3C(=O)/C(=N\NC(=S)NO)c4cc(C)ccc43)C(C)C2)c(F)cc2c(=O)c(C(=O)O)cn(C3CC3)c12 (stereo unspecified) | 11.1 | 276 | 0.63 (≈ 0.402 µg/mL)
26 | CCn1cc(C(=O)O)c(=O)c2cc(F)c(N3CCN(CN4C(=O)/C(=N\NC(=S)NO)c5cc(C)ccc54)CC3)cc21 | 16.9 | 327 | 1.34 (≈ 0.779 µg/mL)
27 | O=C1/C(=N\NC(=S)NO)c2cc(F)ccc2N1CN1CCOCC1 | 61.4 | 465 | 4.41 (≈ 1.56 µg/mL)
28 | Cc1ccc2c(c1)/C(=N/NC(=S)NO)C(=O)N2CN(C)C | 113 | 651 | 81.3 (≈ 25 µg/mL)
29 | CCn1cc(C(=O)O)c(=O)c2cc(F)c(N3CCN(CN4C(=O)/C(=N\NC(=S)NO)c5cc(F)ccc54)CC3)cc21 | 18.4 | 208 | 1.33 (≈ 0.779 µg/mL)
30 | COc1ccc(N2CCN(CN3C(=O)/C(=N\NC(=S)NO)c4cc(C)ccc43)CC2)cc1 | 15 | 321 | 13.8 (≈ 6.25 µg/mL)
31 | CN(C)CN1C(=O)/C(=N\NC(=S)NO)c2cc(Cl)ccc21 | 130 | 610 | 76.3 (≈ 25 µg/mL)
32 | CCn1cc(C(=O)O)c(=O)c2cc(F)c(N3CCN(CN4C(=O)/C(=N\NC(=S)NO)c5cc(Cl)ccc54)C(C)C3)c(F)c21 (stereo unspecified) | 23.2 | 209 | 1.23 (≈ 0.78 µg/mL)
33 | COc1ccc(N2CCN(CN3C(=O)/C(=N\NC(=S)NO)c4cc(F)ccc43)CC2)cc1 | 14.7 | 260 | 6.83 (≈ 3.13 µg/mL)
34 | CONC(=S)N/N=C1\C(=O)N(CN(C)C)c2ccc(C)cc21 | 64.1 | 622 | 19.4 (≈ 6.25 µg/mL)
35 | CONC(=S)N/N=C1\C(=O)N(CN2CCN(c3cc4c(cc3F)c(=O)c(C(=O)O)cn4C3CC3)CC2)c2ccc(Cl)cc21 | 11 | 143 | 0.64 (≈ 0.402 µg/mL)
36 | CONC(=S)N/N=C1\C(=O)N(CN2CCOCC2)c2ccc(Cl)cc21 | 28.4 | 322 | 4.06 (≈ 1.56 µg/mL)
37 | COc1c(N2CCN(CN3C(=O)/C(=N\NC(=S)NO)c4cc(F)ccc43)C(C)C2)c(F)cc2c(=O)c(C(=O)O)cn(C3CC3)c12 (stereo unspecified) | 4.18 | 206 | 0.16 (≈ 0.103 µg/mL)
38 | O=C1/C(=N\NC(=S)NO)c2cc(Cl)ccc2N1CN1CCN(c2ccc(Cl)cc2)CC1 | 11.1 | 268 | 13 (≈ 6.25 µg/mL)
39 | Cc1ccnc2c1NC(=O)c1cccnc1N2C1CC1 [NEVIRAPINE] | 0.13 | 156 | 
40 | CN(C)CN1C(=O)/C(=N\NC(=S)NO)c2cc(F)ccc21 | 47.2 | 599 | 10.1 (≈ 3.13 µg/mL)
41 | O=C(O)c1cn(C2CC2)c2cc(N3CCN(CN4C(=O)/C(=N\NC(=S)NO)c5cc(Cl)ccc54)CC3)c(F)cc2c1=O | 33.4 | 229 | 2.54 (≈ 1.56 µg/mL)
42 | Cc1ccc2c(c1)/C(=N/NC(=S)NO)C(=O)N2CN1CCN(c2ccccc2)CC1 | 19.3 | 420 | 14.7 (≈ 6.25 µg/mL)
43 | CCN(CC)CN1C(=O)/C(=N\NC(=S)NO)c2cc(F)ccc21 | 36.2 | 521 | 9.22 (≈ 3.13 µg/mL)
44 | CONC(=S)N/N=C1\C(=O)N(CN2CCN(c3ccc(OC)cc3)CC2)c2ccc(Cl)cc21 | 13.1 | 221 | 12.8 (≈ 6.25 µg/mL)
